Data on 2 compounds can be found in ChEMBL document CHEMBL3992526, “Antagonizing NOD2 Signaling with Conjugates of Paclitaxel and Muramyl Dipeptide Derivatives Sensitizes Paclitaxel Therapy and Significantly Prevents Tumor Metastasis” (J Med Chem, 2017).

The target in data set [1] is Nucleotide-binding oligomerization domain-containing protein 2 (Homo sapiens, UniProt Q9HC29). As to the kind of experiment: Inhibition of MDP-induced human NOD2 signaling expressed in HEK-Blue cells preincubated for 3 hrs followed by MDP-stimulation for 20 hrs by spectrophotometry based SEAP reporter gene assay. Type of data set: cell-based.
Data set [2] can be described thus: Tmax in tumor of LLC tumor bearing C57BL/6N mouse at 18 mg/kg, iv by LC-MS/MS analysis. Type of data set: ADME, organism-based, Neoplasm. The gist of the method:
(§1)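 Mice bearing LLC tumors were given a single iv injection at equimolar doses: the conjugate at 30 mg/kg or paclitaxel at 18 mg/kg. Tumor tissue was sampled over time. Intact conjugate, released paclitaxel and MDA-linker were quantified in tumor tissue (nmol/g). Tmax and Cmax were taken from tumor concentration profiles, n=5 per group.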

Data set [3] is described as follows: AUC (0 to t) in tumor of LLC tumor bearing C57BL/6N mouse at 18 mg/kg, iv up to 24 hrs by LC-MS/MS analysis. The note with it: in vivo. In kind it is ADME, organism-based, Neoplasm. The gist of the method: (§2)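 Tumour-tissue pharmacokinetics in LLC tumour-bearing mice after a single iv injection of PTX at 18 mg/kg, equimolar to the conjugate at 30 mg/kg. Analyte concentrations were measured in tumour tissue over time (n=5 mice). Tmax is given in h and Cmax in nmol/g.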

A short description of data set [4]: Drug level in tumor of LLC tumor bearing C57BL/6N mouse treated with MTC-220 at 30 mg/kg, iv up to 24 hrs by LC-MS/MS analysis relative to paclitaxel alone. Type of data set: ADME, organism-based, Neoplasm. The note with it: in vivo. The gist of the method: as §1
The nature of data set [5]: Cmax in tumor of LLC tumor bearing C57BL/6N mouse at 18 mg/kg, iv by LC-MS/MS analysis. Type of data set: ADME, organism-based, Neoplasm. Further details: dose 18 mg/kg, route intravenous. To be noted: in vivo. The procedure, abridged: as §2

Structures are written as SMILES. pIC50: −log10 of the molar value.

Chain of Nucleotide-binding oligomerization domain-containing protein 2 (Q9HC29 whole entry, the tested form may be a part): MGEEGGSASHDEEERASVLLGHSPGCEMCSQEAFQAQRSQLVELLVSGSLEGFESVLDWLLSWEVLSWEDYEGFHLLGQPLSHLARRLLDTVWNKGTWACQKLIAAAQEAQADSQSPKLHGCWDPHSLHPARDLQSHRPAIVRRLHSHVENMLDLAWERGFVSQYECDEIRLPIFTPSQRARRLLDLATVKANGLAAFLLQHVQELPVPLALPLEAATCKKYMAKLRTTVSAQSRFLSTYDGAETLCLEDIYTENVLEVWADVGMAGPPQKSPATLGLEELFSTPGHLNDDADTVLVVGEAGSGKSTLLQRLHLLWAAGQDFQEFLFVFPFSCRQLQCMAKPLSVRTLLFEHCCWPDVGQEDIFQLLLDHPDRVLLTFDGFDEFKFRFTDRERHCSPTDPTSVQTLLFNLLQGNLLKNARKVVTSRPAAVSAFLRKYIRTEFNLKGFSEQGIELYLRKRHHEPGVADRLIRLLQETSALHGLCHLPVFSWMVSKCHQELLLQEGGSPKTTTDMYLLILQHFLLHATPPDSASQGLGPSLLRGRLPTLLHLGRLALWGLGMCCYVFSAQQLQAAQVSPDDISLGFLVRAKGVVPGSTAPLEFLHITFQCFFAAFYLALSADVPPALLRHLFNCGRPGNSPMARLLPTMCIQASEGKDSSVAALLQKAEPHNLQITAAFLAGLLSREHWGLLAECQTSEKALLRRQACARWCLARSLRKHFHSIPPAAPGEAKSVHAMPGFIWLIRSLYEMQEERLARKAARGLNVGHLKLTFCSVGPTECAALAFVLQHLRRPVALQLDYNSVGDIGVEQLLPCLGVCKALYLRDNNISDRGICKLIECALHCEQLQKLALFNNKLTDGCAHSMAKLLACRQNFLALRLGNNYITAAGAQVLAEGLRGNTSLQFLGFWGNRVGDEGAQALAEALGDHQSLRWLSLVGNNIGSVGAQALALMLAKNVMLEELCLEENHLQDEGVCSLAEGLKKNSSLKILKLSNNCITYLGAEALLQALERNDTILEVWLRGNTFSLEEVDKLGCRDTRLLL

`CC(=O)O[C@@]12CO[C@@H]1C[C@H](O)[C@@]1(C)C(=O)[C@H](O)C3=C(C)[C@@H](OC(=O)[C@H](O)[C@@H](NC(=O)OC(C)(C)C)c4ccccc4)C[C@@](O)([C@@H](OC(=O)c4ccccc4)[C@H]21)C3(C)C` [DOCETAXEL ANHYDROUS]: in data set [1], the pIC50 is 5.30.

In the case of `CC(=O)O[C@H]1C(=O)[C@@]2(C)[C@H]([C@H](OC(=O)c3ccccc3)[C@]3(O)C[C@H](OC(=O)[C@H](O)[C@@H](NC(=O)c4ccccc4)c4ccccc4)C(C)=C1C3(C)C)[C@]1(OC(C)=O)CO[C@@H]1C[C@@H]2O` [PACLITAXEL], the time to peak (Tmax) in data set [2] came to 1.05 h. In addition, the AUCt in data set [3] came to 46.62 nmol·h/g. For the same compound, the pIC50 in data set [1] was 5.10. Also, in data set [4], the “fold change (FC)” value is on record as 2. This compound had a Cmax in data set [5] of 4.85 nmol/g.
